Assay results taken from ChEMBL document CHEMBL5661972, “In vitro biological activity of a novel small-molecule inhibitor of polo-like kinase 1” (Mol Cancer Ther, 2007).

Tests used:
NCI-H460 [1] = assay: Induction of cell cycle arrest in human NCI-H460 cells assessed as accumulation of cells at >4N phase at 3 micromol/L incubated for 24 hrs by propidium iodide staining based flow cytometry analysis (reference value: 1.2 %); type: functional; conditions: dose 3 µmol/L, at 3 µM
How it was run: (§1)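 Cells seeded in six-well plates at densities that keep them in log growth (HDF 120,000, 60,000 or 30,000; H460 100,000, 50,000 or 25,000 per well for 24, 48 or 72 h). Treated with 1 or 3 μmol/L. Floating and adherent cells collected, ethanol-fixed, permeabilized with Triton X-100 and stained with propidium iodide. DNA content read by flow cytometry as % singlet cells.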

NHDF [2] = assay: Induction of cell cycle arrest in human HDF cells assessed as accumulation of cells at >4N phase at 3 micromol/L incubated for 24 hrs by propidium iodide staining based flow cytometry analysis (reference value: 2.4 %); type: toxicity; conditions: 3 µM, dose 3 µmol/L; how it was run: as §1
[3] = target: Mitogen-activated protein kinase 11 (Homo sapiens, UniProt Q15759); assay: Inhibition of p38beta (unknown origin)
Mitogen-activated protein kinase 11, sequence (Q15759 whole entry): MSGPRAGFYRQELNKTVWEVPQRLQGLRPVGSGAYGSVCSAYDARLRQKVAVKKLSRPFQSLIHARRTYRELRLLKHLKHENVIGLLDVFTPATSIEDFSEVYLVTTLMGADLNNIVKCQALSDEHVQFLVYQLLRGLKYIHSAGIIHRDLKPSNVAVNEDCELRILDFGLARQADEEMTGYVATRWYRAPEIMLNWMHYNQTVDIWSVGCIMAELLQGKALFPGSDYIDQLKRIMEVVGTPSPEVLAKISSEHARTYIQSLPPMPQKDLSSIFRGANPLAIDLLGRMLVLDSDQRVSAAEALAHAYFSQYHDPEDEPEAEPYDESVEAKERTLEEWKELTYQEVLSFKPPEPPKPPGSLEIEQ

NHDF [4] = assay: Induction of cell cycle arrest in human HDF cells assessed as accumulation of cells at Sub-2N phase at 3 micromol/L incubated for 24 hrs by propidium iodide staining based flow cytometry analysis (reference value: 0.2 %); type: toxicity; conditions: 3 µM, dose 3 µmol/L; how it was run: as §1
NHDF [5] = assay: Induction of cell cycle arrest in human HDF cells assessed as accumulation of cells at Sub-2N phase at 1 micromol/L incubated for 24 hrs by propidium iodide staining based flow cytometry analysis (reference value: 0.2 %); type: toxicity; conditions: 1 µM, dose 1 µmol/L; how it was run: as §1
[6] = target: Mitogen-activated protein kinase 14 (Homo sapiens, UniProt Q16539); assay: Inhibition of p38alpha (unknown origin)
Mitogen-activated protein kinase 14, sequence (Q16539 whole entry): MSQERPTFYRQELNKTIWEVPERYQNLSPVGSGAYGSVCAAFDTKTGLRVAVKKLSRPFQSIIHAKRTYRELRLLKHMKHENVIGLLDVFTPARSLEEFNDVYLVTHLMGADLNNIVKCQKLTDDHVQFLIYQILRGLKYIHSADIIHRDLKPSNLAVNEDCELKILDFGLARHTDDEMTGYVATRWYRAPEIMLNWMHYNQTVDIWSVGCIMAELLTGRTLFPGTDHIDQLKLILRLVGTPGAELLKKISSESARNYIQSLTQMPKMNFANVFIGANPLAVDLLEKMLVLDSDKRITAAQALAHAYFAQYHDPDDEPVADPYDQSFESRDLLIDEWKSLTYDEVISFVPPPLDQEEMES

NHDF [7] = assay: Induction of cell cycle arrest in human HDF cells assessed as accumulation of cells at S phase at 3 micromol/L incubated for 48 hrs by propidium iodide staining based flow cytometry analysis (reference value: 4.7 %); type: toxicity; conditions: 3 µM, dose 3 µmol/L; how it was run: as §1
NCI-H460 [8] = assay: Induction of cell cycle arrest in human NCI-H460 cells assessed as accumulation of cells at G1 phase at 1 micromol/L incubated for 24 hrs by propidium iodide staining based flow cytometry analysis (reference value: 45.5 %); type: functional; conditions: dose 1 µmol/L, at 1 µM; how it was run: as §1
NCI-H460 [9] = assay: Induction of cell cycle arrest in human NCI-H460 cells assessed as accumulation of cells at >4N phase at 1 micromol/L incubated for 24 hrs by propidium iodide staining based flow cytometry analysis (reference value: 1.2 %); type: functional; conditions: dose 1 µmol/L, at 1 µM; how it was run: as §1
[10] = Selectivity ratio of IC50 for cytotoxicity against human HDF cells to IC50 for antiproliferative activity against human PC-3 cells; type: toxicity, cell-based; conditions: HDF cells versus PC-3 cells
[11] = Inhibition of p53-PLK1 in human HeLa cells assessed as inhibition of p53 phosphorylation at Ser15 residue by ELISA analysis; type: cell-based
How it was run: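 HeLa Tet-On cells carrying tet-inducible p53-PLK1 kinase-domain fusion (T210D), induced overnight with 125 ng/mL doxycycline; ten 3-fold dilutions (30–0.00152 μmol/L final, 0.3% DMSO, 5% serum) for 1 h. Lysates captured on anti-p53-coated plates overnight at 4°C; phospho-Ser15 and total p53 detected with HRP secondary/TMB, A450. IC50 from curve fit.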

NHDF [12] = assay: Induction of cell cycle arrest in human HDF cells assessed as accumulation of cells at Sub-2N phase at 3 micromol/L incubated for 48 hrs by propidium iodide staining based flow cytometry analysis (reference value: 0.5 %); type: toxicity; conditions: 3 µM, dose 3 µmol/L; how it was run: as §1
[13] = Selectivity ratio of IC50 for cytotoxicity against human HDF cells to IC50 for antiproliferative activity against human HCT-116 cells; type: toxicity, cell-based; conditions: HDF cells versus HCT-116 cells
[14] = target: Proto-oncogene tyrosine-protein kinase Src (Homo sapiens, UniProt P12931); assay: Inhibition of c-src (unknown origin)
Proto-oncogene tyrosine-protein kinase Src, sequence (P12931 2-536 limits assumed): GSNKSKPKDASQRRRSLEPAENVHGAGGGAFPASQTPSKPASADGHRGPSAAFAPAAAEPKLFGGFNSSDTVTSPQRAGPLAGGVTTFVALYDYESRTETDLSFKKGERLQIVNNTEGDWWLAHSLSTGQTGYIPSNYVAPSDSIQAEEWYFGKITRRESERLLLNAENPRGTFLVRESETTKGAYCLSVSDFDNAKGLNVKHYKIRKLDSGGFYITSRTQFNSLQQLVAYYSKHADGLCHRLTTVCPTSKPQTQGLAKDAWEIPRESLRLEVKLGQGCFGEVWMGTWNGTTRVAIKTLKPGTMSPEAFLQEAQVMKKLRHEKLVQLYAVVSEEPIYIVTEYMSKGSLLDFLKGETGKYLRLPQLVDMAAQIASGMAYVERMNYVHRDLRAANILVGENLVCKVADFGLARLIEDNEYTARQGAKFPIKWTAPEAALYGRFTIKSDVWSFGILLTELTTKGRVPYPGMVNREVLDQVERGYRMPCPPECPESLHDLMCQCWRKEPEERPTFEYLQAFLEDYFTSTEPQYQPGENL

NCI-H460 [15] = assay: Induction of cell cycle arrest in human NCI-H460 cells assessed as accumulation of cells at S phase at 3 micromol/L incubated for 24 hrs by propidium iodide staining based flow cytometry analysis (reference value: 23.2 %); type: functional; conditions: dose 3 µmol/L, at 3 µM
NCI-H460 [16] = assay: Induction of cell cycle arrest in human NCI-H460 cells assessed as accumulation of cells at G2-M phase at 1 micromol/L incubated for 48 hrs by propidium iodide staining based flow cytometry analysis (reference value: 22.5 %); type: functional; conditions: dose 1 µmol/L, at 1 µM
NCI-H460 [17] = assay: Induction of cell cycle arrest in human NCI-H460 cells assessed as accumulation of cells at G2-M phase at 3 micromol/L incubated for 48 hrs by propidium iodide staining based flow cytometry analysis (reference value: 22.5 %); type: functional; conditions: dose 3 µmol/L, at 3 µM
MES-SA = assay: Antiproliferative activity against DX5 resistant human MES-SA cells assessed as inhibition of cell growth; type: functional, cell-based
How it was run: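 Cells grown 3 days in 96-well plates, seeded so vehicle controls stay in log growth (MES-SA/DX5 7,000, MES-SA 6,000, HDF 5,000 per well). Exposed to 3-fold dilutions, 30–0.00152 μmol/L, in medium with 5% FBS, 50 μg/mL gentamicin and 0.3% (v/v) DMSO. HDF medium was low-glucose DMEM; MES-SA lines used McCoy's 5A.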

NHDF [18] = assay: Induction of cell cycle arrest in human HDF cells assessed as accumulation of cells at G2-M phase at 3 micromol/L incubated for 72 hrs by propidium iodide staining based flow cytometry analysis (reference value: 8.2 %); type: toxicity; conditions: 3 µM, dose 3 µmol/L; how it was run: as §1
NHDF [19] = assay: Induction of cell cycle arrest in human HDF cells assessed as accumulation of cells at G1 phase at 1 micromol/L incubated for 72 hrs by propidium iodide staining based flow cytometry analysis (reference value: 85.6 %); type: toxicity; conditions: 1 µM, dose 1 µmol/L; how it was run: as §1
[20] = target: Vascular endothelial growth factor receptor 2 (Homo sapiens, UniProt P35968); assay: Inhibition of VEGFR2 (unknown origin)
Vascular endothelial growth factor receptor 2, sequence (P35968 whole entry): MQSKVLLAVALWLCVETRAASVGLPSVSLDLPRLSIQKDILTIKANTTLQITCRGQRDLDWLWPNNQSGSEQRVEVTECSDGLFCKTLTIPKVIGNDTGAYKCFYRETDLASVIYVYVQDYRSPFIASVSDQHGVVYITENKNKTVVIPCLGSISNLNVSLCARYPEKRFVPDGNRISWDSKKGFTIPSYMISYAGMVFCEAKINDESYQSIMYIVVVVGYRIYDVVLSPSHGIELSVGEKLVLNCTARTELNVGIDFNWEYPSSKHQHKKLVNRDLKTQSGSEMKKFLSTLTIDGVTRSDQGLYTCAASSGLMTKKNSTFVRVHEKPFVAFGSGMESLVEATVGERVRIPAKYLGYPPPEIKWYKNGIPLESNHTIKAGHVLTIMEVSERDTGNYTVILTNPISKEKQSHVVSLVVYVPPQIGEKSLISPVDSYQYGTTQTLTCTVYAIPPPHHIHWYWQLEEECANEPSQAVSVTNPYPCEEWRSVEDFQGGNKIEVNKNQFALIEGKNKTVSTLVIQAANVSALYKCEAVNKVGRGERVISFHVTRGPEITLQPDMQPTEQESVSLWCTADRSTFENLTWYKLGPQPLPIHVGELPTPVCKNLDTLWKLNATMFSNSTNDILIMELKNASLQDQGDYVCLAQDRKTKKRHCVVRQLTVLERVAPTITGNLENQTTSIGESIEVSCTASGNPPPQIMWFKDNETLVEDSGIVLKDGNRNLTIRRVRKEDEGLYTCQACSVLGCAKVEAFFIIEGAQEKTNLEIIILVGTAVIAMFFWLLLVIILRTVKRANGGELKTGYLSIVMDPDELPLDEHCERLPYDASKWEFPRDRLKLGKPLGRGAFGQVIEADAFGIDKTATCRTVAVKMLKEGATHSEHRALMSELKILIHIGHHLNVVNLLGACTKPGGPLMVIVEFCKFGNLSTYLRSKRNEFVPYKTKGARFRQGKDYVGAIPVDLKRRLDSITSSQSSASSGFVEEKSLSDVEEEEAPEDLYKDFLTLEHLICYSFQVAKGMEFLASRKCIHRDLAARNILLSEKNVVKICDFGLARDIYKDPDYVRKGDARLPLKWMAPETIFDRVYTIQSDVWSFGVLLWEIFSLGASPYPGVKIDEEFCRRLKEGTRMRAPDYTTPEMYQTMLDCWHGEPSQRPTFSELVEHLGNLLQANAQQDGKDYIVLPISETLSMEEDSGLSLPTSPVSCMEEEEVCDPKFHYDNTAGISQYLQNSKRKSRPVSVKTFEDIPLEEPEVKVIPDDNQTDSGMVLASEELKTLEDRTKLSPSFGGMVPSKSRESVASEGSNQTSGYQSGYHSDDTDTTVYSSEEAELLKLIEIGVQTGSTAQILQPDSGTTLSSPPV

NCI-H460 [21] = assay: Induction of cell cycle arrest in human NCI-H460 cells assessed as accumulation of cells at S phase at 1 micromol/L incubated for 72 hrs by propidium iodide staining based flow cytometry analysis (reference value: 17.8 %); type: functional; conditions: dose 1 µmol/L, at 1 µM
NHDF [22] = assay: Induction of cell cycle arrest in human HDF cells assessed as accumulation of cells at S phase at 1 micromol/L incubated for 24 hrs by propidium iodide staining based flow cytometry analysis (reference value: 13.2 %); type: toxicity; conditions: 1 µM, dose 1 µmol/L; how it was run: as §1
NCI-H460 [23] = assay: Induction of cell cycle arrest in human NCI-H460 cells assessed as accumulation of cells at G2-M phase at 3 micromol/L incubated for 24 hrs by propidium iodide staining based flow cytometry analysis (reference value: 19.8 %); type: functional; conditions: dose 3 µmol/L, at 3 µM
NCI-H460 [24] = assay: Induction of cell cycle arrest in human NCI-H460 cells assessed as accumulation of cells at Sub-2N phase at 3 micromol/L incubated for 72 hrs by propidium iodide staining based flow cytometry analysis (reference value: 2.1 %); type: functional; conditions: dose 3 µmol/L, at 3 µM

IC50 [3]: > 10 µM
IC50 [6]: > 10 µM
IC50 [11]: 0.14 µM
IC50 [14]: > 10 µM
IC50 [20]: 0.36 µM
SMILES: COc1cc2ncn(-c3cc(OCc4ccccc4C(F)(F)F)c(C(N)=O)s3)c2cc1OC [GW843682X]
Activity (NCI-H460 [1]): 6.2%
Activity (NHDF [2]): 6%
Activity (NHDF [4]): 0.2%
Activity (NHDF [5]): 0.3%
Activity (NHDF [7]): 5.9%
Activity (NCI-H460 [8]): 27.3%
Activity (NCI-H460 [9]): 5.1%
selectivity ratio [10]: 0.9
Activity (NHDF [12]): 2.3%
selectivity ratio [13]: 8.8
Activity (NCI-H460 [15]): 8.4%
Activity (NCI-H460 [16]): 11.2%
Activity (NCI-H460 [17]): 14.4%
IC50 (MES-SA): 0.21 µM
Activity (NHDF [18]): 52.7%
Activity (NHDF [19]): 66.2%
Activity (NCI-H460 [21]): 2.8%
Activity (NHDF [22]): 10.2%
Activity (NCI-H460 [23]): 37.7%
Activity (NCI-H460 [24]): 30%
